Laboratory results reported in ChEMBL document CHEMBL1146238, “Prenylated xanthones from the root bark of Cudrania tricuspidata” (J Nat Prod, 2007).
pIC50: −log10 of the molar value.

target: T1, Amine oxidase [flavin-containing] A (Mus musculus, UniProt Q64133); assay: Inhibition at monoamine oxidase in mouse brain; assay type: tissue-based
T1 sequence (Q64133 whole entry): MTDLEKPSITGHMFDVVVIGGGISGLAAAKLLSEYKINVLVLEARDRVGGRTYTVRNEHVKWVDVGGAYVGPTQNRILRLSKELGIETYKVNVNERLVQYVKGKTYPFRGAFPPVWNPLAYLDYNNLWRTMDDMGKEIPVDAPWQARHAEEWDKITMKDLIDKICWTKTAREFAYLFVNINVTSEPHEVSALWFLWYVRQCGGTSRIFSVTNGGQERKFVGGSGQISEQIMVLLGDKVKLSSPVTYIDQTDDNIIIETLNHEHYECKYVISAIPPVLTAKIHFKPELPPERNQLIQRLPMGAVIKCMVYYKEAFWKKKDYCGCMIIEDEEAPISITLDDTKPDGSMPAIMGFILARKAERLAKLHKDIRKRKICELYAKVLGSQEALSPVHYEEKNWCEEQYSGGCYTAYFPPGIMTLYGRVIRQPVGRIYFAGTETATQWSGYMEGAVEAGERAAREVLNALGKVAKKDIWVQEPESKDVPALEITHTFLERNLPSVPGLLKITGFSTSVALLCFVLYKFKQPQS
Outline: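 Enzyme source: mouse brain mitochondrial fraction. Substrate kynuramine, with MAO converting it to 4-hydroxyquinoline. That product is read fluorometrically at excitation 315 nm and emission 380 nm. Compounds go in as DMSO solutions, with DMSO kept below 3%. Iproniazid serves as the positive control. Result reported as IC50.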

Row | pIC50 | Compound
1 | 4.05 | CC(C)=CCc1c(O)cc2c(c1O)C(=O)C[C@@H](c1cc3c(cc1O)OC(C)(C)C=C3)O2 [CUDRAFLAVANONE A]
2 | < 3.82 | CC(C)=CC1Oc2cc(O)ccc2-c2oc3cc4c(c(O)c3c(=O)c21)C=CC(C)(C)O4 (stereo unspecified) [CUDRAFLAVONE A]
3 | 4.10 | CC(C)=CCc1c(-c2ccc(O)cc2O)oc2cc3c(c(O)c2c1=O)C=CC(C)(C)O3 [CUDRAFLAVONE B]
4 | 4.05 | C=CC(C)(C)c1c(O)cc(O)c2c(=O)c3c(CC=C(C)C)c(O)c(O)cc3oc12 [CUDRATRICUSXANTHONE A]
5 | < 3.82 | CC(C)=CCc1c(O)c(O)cc2oc3c4c(cc(O)c3c(=O)c12)OC(C)C4(C)C (stereo unspecified) [CUDRATRICUSXANTHONE J]
6 | < 3.82 | COc1c(CC=C(C)C)c(O)c2c(=O)c3cc(O)c(O)cc3oc2c1CC=C(C)C [CUDRATRICUSXANTHONE K]
7 | < 3.82 | C=CC(C)(C)c1c(O)cc(O)c2c(=O)c3cc(O)c(O)cc3oc12 [CUDRATRICUSXANTHONE L]
8 | < 3.82 | C=CC(C)(C)c1c(O)cc(O)c2c(=O)c3c(CCC(C)(C)O)c(O)c(O)cc3oc12 [CUDRATRICUSXANTHONE M]
9 | < 3.82 | C=CC(C)(C)c1c(O)cc(O)c2c(=O)c3c(CC=C(C)C)c(OC)c(O)cc3oc12 [CUDRAXANTHONE C]
10 | < 3.82 | C=CC(C)(C)c1c(O)cc2oc3c(CC=C(C)C)c(O)c(O)cc3c(=O)c2c1O [CUDRAXANTHONE L]
11 | < 3.82 | C=CC(C)(C)c1c(O)cc2oc3c4c(c(O)cc3c(=O)c2c1O)OC(C)(C)C=C4 [ISOCUDRAXANTHONE K]
